Experimental data gathered from unrelated publications.
Target: Tyrosine-protein kinase SYK (SYK, Homo sapiens, UniProt P43405)

| SMILES | assay | conditions | measurement | value |
| --- | --- | --- | --- | --- |
| Cc1c(NC(=O)c2cc(C(N)=O)nc3cc(F)ccc23)c(C(F)(F)F)nn1Cc1ccc(C#N)cc1 | cell-free assay, competition with immobilised ligand | 1 µM | remaining binding | 95% |
| C=CC(=O)Nc1cc(Nc2nccc(Nc3cc(Cl)c(F)cc3C(C)(C)O)n2)c(OC)cc1N1CC[C@@H](N(C)C)C1 | enzyme activity, inhibitor | 1 µM | inhibition | 14% |
| FC(F)(F)Oc1cccc(-c2cnc3ccc(-c4ccncc4)nn23)c1 | enzyme activity, inhibitor, radiometric | 1 µM | activity vs control | 72% |
| CN(c1ccnc(CNc2nc(Nc3ccc4c(c3)CC(=O)N4)ncc2C(F)(F)F)n1)S(C)(=O)=O | cell-free assay, competition with immobilised ligand | 1 µM | remaining binding | 5.7% |
| CC/C(=N\NC(=O)NCc1cccc(O)c1)c1ccc(O)c(C)c1O | enzyme activity, inhibitor | 0.1 µM | inhibition | 3.3% |
| CC(C)(O)[C@H]1CC[C@H](Nc2ccc3ncc(-c4cccc(C(F)(F)F)c4)n3n2)CC1 | enzyme activity, inhibitor | 1 µM | remaining activity | 72.3% |
| COc1cc(Nc2cnc(C#N)c(O[C@H](C)CN(C)C)n2)ncc1-c1cnn(C)c1 | enzyme activity, inhibitor, radiometric | 10 µM | remaining activity | 63% |
| CNc1cccc2cc(C(=O)Nc3ccc(C(=O)O)cc3)c(=O)[nH]c12 | enzyme activity, inhibitor | 10 µM | inhibition | 4% |
| CC(C)(C)c1nc(-c2cccc(NS(=O)(=O)c3c(F)cccc3F)c2F)c(-c2ccnc(N)n2)s1 | enzyme activity, inhibitor, radiometric | 1 µM | remaining activity | 111% |
| O=C1NC(=O)c2cc(Nc3ccc(F)cc3)c(Nc3ccc(F)cc3)cc21 | cell-free assay | 0.5 µM | remaining signal | 98.8% |
| Cn1c(=O)n(-c2ccc(C(C)(C)C#N)cc2)c2c3cc(-c4cnc5ccccc5c4)ccc3ncc21 | enzyme activity, inhibitor | 10 µM | remaining activity | 72% |
| CS(=O)(=O)Nc1cccc(-c2csc(NC(=O)CSc3nc4nccnc4c(=O)n3CCc3ccccc3)n2)c1 | enzyme activity, inhibitor | 10 µM | inhibition | -1% |
| CNC(=O)c1cc(Oc2ccc(NC(=O)Nc3ccc(Cl)c(C(F)(F)F)c3)cc2)ccn1 | enzyme activity, inhibitor | 0.3 µM | inhibition | 3% |
| Cc1cc(NC(=O)c2cccc3cc(-c4cccc5[nH]nc(N)c45)ccc23)ccc1F | enzyme activity, inhibitor | 0.1 µM | activity vs control | 109% |
| COc1cc2c(Nc3ccc(Br)cc3F)ncnc2cc1OCC1CCN(C)CC1 | cell-free assay | 0.5 µM | remaining signal | 101% |
| CN(C)C1CCN(CC#Cc2nn(C3CCCC3)c3nc(NCc4ccccc4)ncc23)C1 (centres unmarked) | enzyme activity, inhibitor, FRET | 0.1 µM | inhibition | 2% |

| SMILES | assay | conditions | measurement | value |
| --- | --- | --- | --- | --- |
| O=C(O)[C@H]1[C@H](Cn2nnc3ccccc3c2=O)CC[C@@H]1C(=O)c1ccc(OCCC2CCOCC2)cc1 | cell-free assay, competition with immobilised ligand | 1 µM | remaining binding | 76% |
| CN1CC(Oc2cnc(C#N)cc2-c2ccn3nc(NC(=O)C4CC4)cc3c2)C1 | enzyme activity, inhibitor | 1 µM | inhibition | 1% |
| Cn1cc(Cl)c2c(Oc3c(F)cc(Nc4cc(Cl)nc(N)n4)cc3F)ccnc21 | cell-free assay, competition with immobilised ligand | 0.1 µM | remaining binding | 100% |
| Cc1ccc(NC(=O)c2ccc(C)c(C(F)(F)F)c2)cc1C#Cc1nn(C2CCC(O)CC2)c2ncnc(N)c12 (centres unmarked) | cell-free assay | 10 µM | remaining signal | 95% |
| Oc1cccc(-c2nc(N3CCOCC3)c3oc4ncccc4c3n2)c1 | cell-free assay | 0.5 µM | remaining signal | 94.2% |
| CS(=O)(=O)NCC[C@H](NC(=O)c1cncc2c1cnn2-c1ccc(F)cc1)c1ccnc(S(C)(=O)=O)c1 | cell-free assay, competition with immobilised ligand | 1 µM | remaining binding | 100% |
| CC(C)(C)C(=O)c1sc(NC2CCCCC2)nc1N | enzyme activity, inhibitor | 10 µM | remaining activity | 111% |
| Cc1sc(C(=O)NC2COC2)cc1-n1cc(NC(=O)Nc2c(F)cccc2Cl)cn1 | enzyme activity, inhibitor | 10 µM | remaining activity | 88.5% |
| COc1cc(/C=C/C(=O)CC(=O)/C=C/c2ccc(O)c(OC)c2)ccc1O | enzyme activity, inhibitor | 1 µM | activity vs control | 92% |
| CN(c1ncccc1CNc1nc(Nc2ccc3c(c2)CC(=O)N3)ncc1C(F)(F)F)S(C)(=O)=O | enzyme activity, inhibitor | 1 µM | inhibition | 91.7% |
| Cc1nc(Cc2cccc(C(F)(F)F)c2)sc1-c1ccc(C(N)=O)nc1 | cell-free assay, competition with immobilised ligand | 1 µM | remaining binding | 100% |
| Cc1ccc(Nc2nccc(N(C)c3ccc4c(C)n(C)nc4c3)n2)cc1S(N)(=O)=O | enzyme activity, inhibitor | 0.3 µM | inhibition | 21% |
| O=C(N1CCS(=O)(=O)CC1)N1C[C@H](c2ccc(OC(F)(F)F)cc2)C[C@H](c2nc(C3CC3)no2)C1 | cell-free assay, competition with immobilised ligand | 1 µM | remaining binding | 100% |
| O=C(Nc1cnn(-c2csc(C(=O)NC3COC3)c2)c1)Nc1c(F)cccc1Cl | enzyme activity, inhibitor | 5 µM | remaining activity | 90.3% |
| Nc1cnc(N2CCc3cc(S(=O)(=O)Nc4c(F)cc(Cl)cc4F)cc(N4CCCC4=O)c32)nc1 | cell-free assay, competition with immobilised ligand | 1 µM | remaining binding | 100% |
| COc1cc2ncnc(Nc3ccc(Oc4ccccc4)cc3C)c2cc1OC | enzyme activity, inhibitor | 1 µM | inhibition | 1% |
